Measurements: ChEMBL document CHEMBL5653631, “A Potent and Selective ULK1 Inhibitor Suppresses Autophagy and Sensitizes Cancer Cells to Nutrient Stress” (iScience, 2018)

Tests used:
[1] = target: Serine/threonine-protein kinase PLK1 (Homo sapiens) (UniProt P53350); assay: Inhibition of human recombinant PLK1 at 40 nM in presence of ATP by radiometric assay relative to control
[2] = target: Tyrosine-protein kinase JAK2 (Homo sapiens) (UniProt O60674); assay: Inhibition of human recombinant JAK2 at 40 nM in presence of ATP by radiometric assay relative to control
Tyrosine-protein kinase JAK2 (Homo sapiens), sequence (O60674 whole entry): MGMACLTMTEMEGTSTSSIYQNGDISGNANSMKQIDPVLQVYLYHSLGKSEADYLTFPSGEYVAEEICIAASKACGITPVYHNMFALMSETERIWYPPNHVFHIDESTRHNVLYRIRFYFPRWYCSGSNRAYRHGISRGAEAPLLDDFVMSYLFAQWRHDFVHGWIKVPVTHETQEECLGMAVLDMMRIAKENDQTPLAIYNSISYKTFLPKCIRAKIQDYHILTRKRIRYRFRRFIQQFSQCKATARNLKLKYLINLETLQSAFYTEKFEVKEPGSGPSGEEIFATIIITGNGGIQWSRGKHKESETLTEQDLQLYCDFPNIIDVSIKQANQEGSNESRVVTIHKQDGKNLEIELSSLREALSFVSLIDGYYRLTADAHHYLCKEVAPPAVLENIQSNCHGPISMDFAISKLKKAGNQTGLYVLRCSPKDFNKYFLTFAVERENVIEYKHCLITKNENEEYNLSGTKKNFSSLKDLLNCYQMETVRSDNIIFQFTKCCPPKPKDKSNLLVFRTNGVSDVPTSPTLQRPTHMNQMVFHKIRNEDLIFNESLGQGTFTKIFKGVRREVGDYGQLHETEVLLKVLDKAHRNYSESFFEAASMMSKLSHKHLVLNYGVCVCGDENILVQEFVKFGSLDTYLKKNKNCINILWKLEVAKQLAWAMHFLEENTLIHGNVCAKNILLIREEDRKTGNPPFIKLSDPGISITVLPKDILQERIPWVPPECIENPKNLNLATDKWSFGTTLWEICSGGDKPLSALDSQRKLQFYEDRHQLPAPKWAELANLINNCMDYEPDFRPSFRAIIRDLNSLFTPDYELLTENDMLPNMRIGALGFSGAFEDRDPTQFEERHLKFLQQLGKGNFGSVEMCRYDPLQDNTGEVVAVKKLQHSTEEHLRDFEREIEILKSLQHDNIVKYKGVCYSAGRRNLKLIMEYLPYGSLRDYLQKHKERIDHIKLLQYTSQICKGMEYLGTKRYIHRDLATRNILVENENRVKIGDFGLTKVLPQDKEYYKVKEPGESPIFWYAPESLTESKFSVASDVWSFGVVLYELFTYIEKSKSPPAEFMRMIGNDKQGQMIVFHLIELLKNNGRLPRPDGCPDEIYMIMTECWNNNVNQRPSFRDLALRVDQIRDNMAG

[3] = target: T1, Serine/threonine-protein kinase TAO2 (Homo sapiens) (UniProt Q9UL54); assay: Inhibition of human recombinant TAO2 at 40 nM related to control ULK1
T1 sequence (whole entry): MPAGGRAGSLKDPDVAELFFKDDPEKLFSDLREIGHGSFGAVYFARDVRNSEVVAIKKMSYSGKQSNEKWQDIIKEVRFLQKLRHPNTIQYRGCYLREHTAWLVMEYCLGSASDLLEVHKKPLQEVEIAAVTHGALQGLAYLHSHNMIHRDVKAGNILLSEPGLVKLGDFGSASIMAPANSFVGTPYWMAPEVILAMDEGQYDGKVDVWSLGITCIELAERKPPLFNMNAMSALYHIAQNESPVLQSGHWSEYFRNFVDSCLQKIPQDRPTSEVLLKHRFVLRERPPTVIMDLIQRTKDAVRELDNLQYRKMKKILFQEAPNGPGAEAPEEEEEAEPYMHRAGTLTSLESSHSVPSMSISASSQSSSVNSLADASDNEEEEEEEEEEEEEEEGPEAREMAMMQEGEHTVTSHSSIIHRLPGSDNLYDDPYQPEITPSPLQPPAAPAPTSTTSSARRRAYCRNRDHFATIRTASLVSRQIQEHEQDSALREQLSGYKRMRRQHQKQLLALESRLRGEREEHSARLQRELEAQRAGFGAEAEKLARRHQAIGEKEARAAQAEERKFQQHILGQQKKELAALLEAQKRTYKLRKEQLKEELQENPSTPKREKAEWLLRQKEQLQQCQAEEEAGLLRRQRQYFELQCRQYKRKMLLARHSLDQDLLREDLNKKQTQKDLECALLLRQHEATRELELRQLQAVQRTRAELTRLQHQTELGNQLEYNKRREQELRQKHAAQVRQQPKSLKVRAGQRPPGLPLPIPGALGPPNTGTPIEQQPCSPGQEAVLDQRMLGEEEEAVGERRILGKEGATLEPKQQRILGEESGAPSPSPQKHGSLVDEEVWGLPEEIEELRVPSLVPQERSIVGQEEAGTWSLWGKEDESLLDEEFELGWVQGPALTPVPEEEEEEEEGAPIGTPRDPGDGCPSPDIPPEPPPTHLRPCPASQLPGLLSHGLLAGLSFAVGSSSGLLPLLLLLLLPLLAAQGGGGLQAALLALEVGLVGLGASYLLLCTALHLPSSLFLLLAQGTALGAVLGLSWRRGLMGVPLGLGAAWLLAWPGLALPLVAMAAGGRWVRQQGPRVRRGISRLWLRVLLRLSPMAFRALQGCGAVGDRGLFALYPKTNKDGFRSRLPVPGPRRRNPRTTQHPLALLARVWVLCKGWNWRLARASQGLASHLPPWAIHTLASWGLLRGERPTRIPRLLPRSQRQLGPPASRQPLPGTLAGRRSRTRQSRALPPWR

[4] = target: Mitogen-activated protein kinase kinase kinase kinase 4 (Homo sapiens) (UniProt O95819); assay: Inhibition of human recombinant HGK at 15 nM in presence of ATP by radiometric assay relative to control
Mitogen-activated protein kinase kinase kinase kinase 4 (Homo sapiens), sequence (O95819 2-1239 limits assumed): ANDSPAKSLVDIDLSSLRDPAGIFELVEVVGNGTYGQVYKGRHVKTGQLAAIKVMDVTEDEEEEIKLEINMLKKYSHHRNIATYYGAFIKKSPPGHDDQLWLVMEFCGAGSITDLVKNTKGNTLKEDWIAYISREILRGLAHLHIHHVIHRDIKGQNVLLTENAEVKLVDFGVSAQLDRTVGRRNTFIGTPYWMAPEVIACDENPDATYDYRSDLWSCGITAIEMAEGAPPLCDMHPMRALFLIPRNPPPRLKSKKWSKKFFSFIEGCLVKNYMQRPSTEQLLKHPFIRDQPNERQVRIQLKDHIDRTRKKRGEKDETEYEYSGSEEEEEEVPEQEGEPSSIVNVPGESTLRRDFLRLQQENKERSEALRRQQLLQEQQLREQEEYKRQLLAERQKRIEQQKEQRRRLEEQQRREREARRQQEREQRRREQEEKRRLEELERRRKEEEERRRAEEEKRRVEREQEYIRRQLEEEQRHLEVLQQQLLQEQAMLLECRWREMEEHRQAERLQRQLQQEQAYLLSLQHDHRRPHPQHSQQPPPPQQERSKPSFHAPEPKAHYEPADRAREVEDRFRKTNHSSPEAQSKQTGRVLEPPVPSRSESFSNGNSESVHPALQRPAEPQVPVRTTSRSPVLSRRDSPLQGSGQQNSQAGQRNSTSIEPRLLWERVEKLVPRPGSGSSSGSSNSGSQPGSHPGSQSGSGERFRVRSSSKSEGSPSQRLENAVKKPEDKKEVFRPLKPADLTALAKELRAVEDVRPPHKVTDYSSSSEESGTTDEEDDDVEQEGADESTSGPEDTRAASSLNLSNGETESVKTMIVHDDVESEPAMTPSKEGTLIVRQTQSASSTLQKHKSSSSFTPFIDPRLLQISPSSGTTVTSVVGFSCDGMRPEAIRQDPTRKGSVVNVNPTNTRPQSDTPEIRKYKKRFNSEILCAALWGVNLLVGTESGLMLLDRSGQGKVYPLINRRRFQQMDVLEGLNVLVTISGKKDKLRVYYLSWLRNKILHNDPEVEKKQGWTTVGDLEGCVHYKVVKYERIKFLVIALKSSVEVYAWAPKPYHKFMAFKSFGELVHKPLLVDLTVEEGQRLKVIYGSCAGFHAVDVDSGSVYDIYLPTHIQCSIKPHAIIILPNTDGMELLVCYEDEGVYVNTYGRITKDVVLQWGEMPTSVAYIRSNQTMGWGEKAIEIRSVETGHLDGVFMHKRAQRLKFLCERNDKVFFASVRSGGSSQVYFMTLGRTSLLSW

[5] = target: Serine/threonine-protein kinase 32B (Homo sapiens) (UniProt Q9NY57); assay: Inhibition of human recombinant YANK2 at 15 nM related to control ULK1
Serine/threonine-protein kinase 32B (Homo sapiens), sequence (Q9NY57 whole entry, canonical isoform): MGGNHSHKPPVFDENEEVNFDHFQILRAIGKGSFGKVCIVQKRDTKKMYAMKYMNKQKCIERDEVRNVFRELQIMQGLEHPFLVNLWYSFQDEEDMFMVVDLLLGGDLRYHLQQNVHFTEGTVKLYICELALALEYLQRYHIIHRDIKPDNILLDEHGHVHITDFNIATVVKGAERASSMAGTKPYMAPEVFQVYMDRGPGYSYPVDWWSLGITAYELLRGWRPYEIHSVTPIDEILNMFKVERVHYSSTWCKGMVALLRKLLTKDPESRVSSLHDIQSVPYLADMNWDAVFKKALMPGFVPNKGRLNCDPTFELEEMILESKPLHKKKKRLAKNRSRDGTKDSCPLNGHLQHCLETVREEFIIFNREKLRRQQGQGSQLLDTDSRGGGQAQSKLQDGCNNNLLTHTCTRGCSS

[6] = target: Casein kinase I isoform gamma-1 (Homo sapiens) (UniProt Q9HCP0); assay: Inhibition of human recombinant CK1g1 at 15 nM related to control ULK1
Casein kinase I isoform gamma-1 (Homo sapiens), sequence (Q9HCP0 whole entry, looked up, canonical isoform): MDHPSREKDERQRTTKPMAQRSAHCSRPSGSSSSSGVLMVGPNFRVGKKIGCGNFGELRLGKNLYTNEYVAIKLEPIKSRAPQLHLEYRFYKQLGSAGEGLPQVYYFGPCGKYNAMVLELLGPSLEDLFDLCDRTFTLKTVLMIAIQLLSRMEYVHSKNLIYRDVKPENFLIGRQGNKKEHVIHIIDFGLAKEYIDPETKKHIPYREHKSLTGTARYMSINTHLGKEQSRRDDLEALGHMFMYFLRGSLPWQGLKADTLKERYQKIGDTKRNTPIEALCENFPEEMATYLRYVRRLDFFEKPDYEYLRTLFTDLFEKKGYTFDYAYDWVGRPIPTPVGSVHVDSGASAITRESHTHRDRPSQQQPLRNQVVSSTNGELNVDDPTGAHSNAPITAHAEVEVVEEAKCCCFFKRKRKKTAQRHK

[7] = organism: Homo sapiens; assay: Inhibition of human recombinant ABL at 500 nM in presence of ATP by radiometric assay relative to control
Procedure, shortened: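 Panel of 327 recombinant human kinases in radiometric activity assays, each screened in duplicate at a single inhibitor concentration; percent activity remaining relative to vehicle control, percent inhibition taken as 100 minus activity remaining.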

[8] = target: T2, Ephrin type-B receptor 1 (Homo sapiens) (UniProt P54762); assay: Inhibition of human recombinant EphB1 at 500 nM related to control ULK1
T2 sequence (whole entry): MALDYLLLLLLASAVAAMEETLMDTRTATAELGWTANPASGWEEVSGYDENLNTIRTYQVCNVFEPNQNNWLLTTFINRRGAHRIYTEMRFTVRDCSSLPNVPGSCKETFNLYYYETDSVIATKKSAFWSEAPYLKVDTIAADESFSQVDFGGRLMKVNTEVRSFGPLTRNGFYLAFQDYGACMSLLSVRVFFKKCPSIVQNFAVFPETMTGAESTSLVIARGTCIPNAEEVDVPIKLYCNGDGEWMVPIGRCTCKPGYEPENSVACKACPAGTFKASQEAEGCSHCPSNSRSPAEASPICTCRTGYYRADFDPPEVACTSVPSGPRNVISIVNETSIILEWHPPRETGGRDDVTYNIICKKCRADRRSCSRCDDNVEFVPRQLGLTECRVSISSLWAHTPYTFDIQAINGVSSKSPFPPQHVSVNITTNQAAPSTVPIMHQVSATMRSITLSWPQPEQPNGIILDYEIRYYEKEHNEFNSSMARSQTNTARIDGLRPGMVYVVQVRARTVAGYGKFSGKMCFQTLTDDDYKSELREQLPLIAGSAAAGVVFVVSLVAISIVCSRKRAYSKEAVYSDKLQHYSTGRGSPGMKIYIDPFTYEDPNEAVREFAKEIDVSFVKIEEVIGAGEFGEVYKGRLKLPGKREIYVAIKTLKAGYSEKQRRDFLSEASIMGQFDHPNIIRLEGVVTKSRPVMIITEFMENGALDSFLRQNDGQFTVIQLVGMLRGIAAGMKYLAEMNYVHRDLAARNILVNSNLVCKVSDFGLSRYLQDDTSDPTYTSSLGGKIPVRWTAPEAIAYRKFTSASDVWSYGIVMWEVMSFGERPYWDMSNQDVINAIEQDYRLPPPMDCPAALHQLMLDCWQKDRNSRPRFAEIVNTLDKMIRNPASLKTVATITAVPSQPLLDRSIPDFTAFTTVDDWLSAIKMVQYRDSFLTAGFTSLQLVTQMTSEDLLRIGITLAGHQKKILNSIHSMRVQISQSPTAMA

Serine/threonine-protein kinase PLK1 (Homo sapiens), sequence (P53350 whole entry): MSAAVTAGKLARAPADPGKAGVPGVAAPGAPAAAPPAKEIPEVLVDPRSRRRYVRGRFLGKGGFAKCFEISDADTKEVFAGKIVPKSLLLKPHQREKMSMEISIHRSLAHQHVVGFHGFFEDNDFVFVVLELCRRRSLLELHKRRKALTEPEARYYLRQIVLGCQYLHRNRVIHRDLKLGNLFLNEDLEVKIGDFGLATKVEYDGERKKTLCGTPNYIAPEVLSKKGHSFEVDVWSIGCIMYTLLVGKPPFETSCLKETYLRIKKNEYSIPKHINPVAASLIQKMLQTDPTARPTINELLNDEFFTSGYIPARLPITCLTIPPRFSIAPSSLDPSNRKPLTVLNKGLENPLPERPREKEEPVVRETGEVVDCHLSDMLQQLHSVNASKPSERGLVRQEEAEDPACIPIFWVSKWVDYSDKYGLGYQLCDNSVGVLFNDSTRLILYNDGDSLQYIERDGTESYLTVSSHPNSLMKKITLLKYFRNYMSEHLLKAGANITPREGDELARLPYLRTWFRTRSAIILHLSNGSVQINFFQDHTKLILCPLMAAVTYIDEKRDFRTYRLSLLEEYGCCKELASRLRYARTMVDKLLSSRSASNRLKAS

O=C(N[C@@H](C1CC1)C(F)(F)F)c1cc(-c2cnn3cc(-c4ccc(F)cc4)cnc23)cs1
inhibition [1]: 0%
inhibition [2]: 0%
fold change (FC) [3]: 0.04

CC(C)[C@H](NC(=O)c1cc(-c2cnn3cc(-c4ccc(OCCN5CCCCC5)cc4)cnc23)cs1)C(F)(F)F
inhibition [4]: 0%
fold change (FC) [5]: 0
fold change (FC) [6]: 0

CNC(=O)c1ccccc1Oc1nc(Nc2cc(OC)c(OC)c(OC)c2)ncc1Br
inhibition [7]: 14%
fold change (FC) [8]: 0.14
